Measured values as given in ChEMBL document CHEMBL1143784, “Identification and structure-activity relationships of 1-aryl-3-piperidin-4-yl-urea derivatives as CXCR3 receptor antagonists” (Bioorg Med Chem Lett, 2007).
In brackets after ≈: the same amount, converted by molar mass.

What was measured:
[1] = molecular target: T1, C-X-C chemokine receptor type 3 (Homo sapiens, UniProt P49682); test: Antagonist activity at human CXCR3 expressed in CHO cells by [35S]GTP-gamma-S binding assay; assay type: functional, cell-based
T1 sequence (P49682 whole entry): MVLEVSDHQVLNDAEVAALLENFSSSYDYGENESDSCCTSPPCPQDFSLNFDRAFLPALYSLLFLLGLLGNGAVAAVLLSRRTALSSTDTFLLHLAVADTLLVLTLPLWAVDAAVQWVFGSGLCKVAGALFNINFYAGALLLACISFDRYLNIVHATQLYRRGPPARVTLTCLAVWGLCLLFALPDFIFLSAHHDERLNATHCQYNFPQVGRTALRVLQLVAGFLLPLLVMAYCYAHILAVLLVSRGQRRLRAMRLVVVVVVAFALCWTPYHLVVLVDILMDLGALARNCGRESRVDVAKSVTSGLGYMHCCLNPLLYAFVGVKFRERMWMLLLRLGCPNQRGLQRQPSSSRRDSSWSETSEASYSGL

[2] = molecular target: T2, C-X-C chemokine receptor type 3 (Homo sapiens) (UniProt P49682); test: Antagonist activity at human CXCR3 expressed in CHO cells by [35S]GTP-gamma-S binding assay at 10 uM; assay type: functional, cell-based
T2 sequence (whole entry): T1 sequence (P49682 whole entry)

[3] = molecular target: Cytochrome P450 2D6 (Homo sapiens, UniProt P10635); test: Inhibition at human CYP2D6; assay type: ADME
Chain of Cytochrome P450 2D6 (P10635 whole entry): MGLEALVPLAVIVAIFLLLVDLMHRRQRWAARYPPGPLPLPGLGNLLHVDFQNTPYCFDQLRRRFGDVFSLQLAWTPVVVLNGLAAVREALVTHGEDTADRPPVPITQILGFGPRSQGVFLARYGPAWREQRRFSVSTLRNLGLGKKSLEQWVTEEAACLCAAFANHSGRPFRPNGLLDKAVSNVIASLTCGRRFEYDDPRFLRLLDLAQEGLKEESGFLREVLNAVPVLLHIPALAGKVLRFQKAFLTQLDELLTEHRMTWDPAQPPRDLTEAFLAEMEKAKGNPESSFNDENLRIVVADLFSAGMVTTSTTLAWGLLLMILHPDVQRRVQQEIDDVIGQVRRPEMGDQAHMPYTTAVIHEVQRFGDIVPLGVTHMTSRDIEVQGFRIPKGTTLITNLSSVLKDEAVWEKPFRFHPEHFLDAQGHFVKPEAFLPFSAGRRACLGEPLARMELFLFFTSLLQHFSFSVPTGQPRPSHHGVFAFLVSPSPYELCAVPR

[4] = Distribution coefficient, log D of the compound; assay type: physicochemical; details: octanol/water
[5] = molecular target: T3, C-X-C chemokine receptor type 3 (Mus musculus, UniProt O88410); test: Antagonist activity at mouse CXCR3 by [35S]GTP-gamma-S binding assay; assay type: functional
T3 sequence (O88410 whole entry): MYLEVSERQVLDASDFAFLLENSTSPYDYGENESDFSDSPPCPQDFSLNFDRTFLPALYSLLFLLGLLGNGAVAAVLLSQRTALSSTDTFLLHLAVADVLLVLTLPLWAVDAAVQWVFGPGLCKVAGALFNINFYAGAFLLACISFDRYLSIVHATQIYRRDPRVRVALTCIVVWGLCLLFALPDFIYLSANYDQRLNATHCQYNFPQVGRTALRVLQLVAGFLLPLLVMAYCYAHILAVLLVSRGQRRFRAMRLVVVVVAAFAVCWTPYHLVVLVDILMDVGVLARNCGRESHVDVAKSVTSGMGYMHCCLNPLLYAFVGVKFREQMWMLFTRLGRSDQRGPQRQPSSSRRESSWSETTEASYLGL

[6] = Aqueous solubility at pH 6.5; assay type: physicochemical
[7] = Clearance in mouse at 1 mg/kg, iv; assay type: ADME, organism-based; set-up: dose 1 mg/kg, route intravenous; details: in vivo
Summary of the method: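 Mice given 1 mg/kg intravenously; clearance determined.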

[8] = Clearance in mouse liver microsomes at 0.5 uM; assay type: ADME, Microsome
Summary of the method: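 Clearance determined in mouse liver microsomes with compound at 0.5 µM.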

Compound	Ki [1] [nM]	also measured
CC1(C)[C@H]2CC=C(CN3CCC(NC(=O)Nc4cccc(OC5CCOCC5)c4)CC3)[C@@H]1C2	191	–
CC(=O)c1cccc(NC(=O)NC2CCN(C/C3=C/CCCCCC3)CC2)c1	637	–
CC1(C)[C@H]2CC=C(CN3CCC(NC(=O)Nc4cc(C(F)(F)F)cc(C(F)(F)F)c4)CC3)[C@@H]1C2	73	–
O=C(Nc1cccc(Cl)c1)NC1CCN(C/C2=C/CCCCCC2)CC1	201	–
CC1(C)C2CC=C(CCN3CCC(NC(=O)Nc4ccc5ccccc5c4)CC3)C1C2 (stereo not given)	290	–
O=C(Nc1cc(Cl)cc(Cl)c1)NC1CCN(C/C2=C/CCCCCC2)CC1	41	–
O=C(Nc1ccc2ccccc2c1)NC1CCN(CCc2ccccc2)CC1	1300	–
CC1(C)[C@H]2CC=C(CN3CCC(NC(=O)Nc4cccc(CN5CCOCC5)c4)CC3)[C@@H]1C2	–	Intrinsic activity [2]: < 50%
COc1cccc(-c2ccc(NC(=O)NC3CCN(CC4=CC[C@H]5C[C@@H]4C5(C)C)CC3)s2)c1	29	–
CC1(C)[C@H]2CC=C(CN3CCC(NC(=O)Nc4cccc(OC(F)(F)F)c4)CC3)[C@@H]1C2	31	–
CC1(C)[C@H]2CC=C(CN3CCC(NC(=O)Nc4ccc(F)c(C(F)(F)F)c4)CC3)[C@@H]1C2	81	–
O=C(Nc1ccc2ccccc2c1)NC1CCN(C/C2=C/CCCCCC2)CC1	110	Ki [3]: 600 nM; logD [4]: 4.95; Ki [5]: 400 nM; solubility [6]: 1 µg/mL (≈ 2.55 µM)
N#Cc1cccc(NC(=O)NC2CCN(C/C3=C/CCCCCC3)CC2)c1	–	Intrinsic activity [2]: < 50%
CC(=O)c1cccc(NC(=O)NC2CCN(CC3=CC[C@H]4C[C@@H]3C4(C)C)CC2)c1	258	–
O=C(Nc1cccc2ccccc12)NC1CCN(C/C2=C/CCCCCC2)CC1	–	Intrinsic activity [2]: < 50%
CC1(C)[C@H]2CC=C(C[N+]3(C)CCC(NC(=O)Nc4cc(F)cc(C(F)(F)F)c4)CC3)[C@@H]1C2.[I-] (stereo not given in full)	28	logD [4]: 2.35; solubility [6]: 55 µg/mL; clearance [7]: 34.5 mL/min/kg; microsomal CLint at 0.5 µM [8]: 66 µL/min/mg
CC1(C)[C@H]2CC=C(CN3CCC(NC(=O)Nc4cncc(-c5cccs5)c4)CC3)[C@@H]1C2	70	logD [4]: 3.47; solubility [6]: 4 µg/mL (≈ 9.16 µM); clearance [7]: 112 mL/min/kg; microsomal CLint at 0.5 µM [8]: 324 µL/min/mg
CC1(C)[C@H]2CC=C(CN3CCC(NC(=O)Nc4cc(C(F)(F)F)ccc4F)CC3)[C@@H]1C2	229	–
CC1(C)[C@H]2CC=C(CN3CCC(NC(=O)Nc4cc(F)cc(C(F)(F)F)c4)CC3)[C@@H]1C2	16	–
CC1(C)[C@H]2CC=C(CN3CCC(NC(=O)Nc4cncc(-c5ccsc5)c4)CC3)[C@@H]1C2	107	–
N#Cc1ccc(NC(=O)NC2CCN(C/C3=C/CCCCCC3)CC2)cc1	–	Intrinsic activity [2]: < 50%
CC1(C)[C@H]2CC=C(CN3CCC(NC(=O)Nc4cc(F)cc(F)c4)CC3)[C@@H]1C2	171	–
O=C(Nc1ccc2ccccc2c1)NC1CCN(CCCc2ccccc2)CC1	2200	–

Compound	Ki [1] [nM]	also measured
COC(=O)c1cccc(NC(=O)NC2CCN(CC3=CC[C@H]4C[C@@H]3C4(C)C)CC2)c1	376	–
O=C(Nc1ccc(-c2ccccc2)s1)NC1CCN(C/C2=C/CCCCCC2)CC1	108	–
O=C(Nc1ccsc1)NC1CCN(C/C2=C/CCCCCC2)CC1	–	Intrinsic activity [2]: < 50%
O=C(Nc1ccc2ccccc2c1)NC1CCN(CC23C=CC(CC2)C3)CC1 (stereo not given)	–	Intrinsic activity [2]: < 50%
CC1(C)[C@H]2CC=C(CN3CCC(NC(=O)Nc4cccc(CO)c4)CC3)[C@@H]1C2	–	Intrinsic activity [2]: < 50%
O=C(Nc1cccc(C(F)(F)F)c1)NC1CCN(C/C2=C/CCCCCC2)CC1	88	–
O=C(Nc1cccc(OC(F)(F)F)c1)NC1CCN(C/C2=C/CCCCCC2)CC1	104	–
COc1cccc(NC(=O)NC2CCN(CC3=CC[C@H]4C[C@@H]3C4(C)C)CC2)c1	429	–
CC1(C)[C@H]2CC=C(CN3CCC(NC(=O)Nc4ccc(-c5ccccc5)s4)CC3)[C@@H]1C2	191	–
O=C(Nc1ccc(Oc2ccccc2)cc1)NC1CCN(C/C2=C/CCCCCC2)CC1	306	–
CC1(C)[C@H]2CC=C(CN3CCC(NC(=O)Nc4ccccc4)CC3)[C@@H]1C2	2000	–
O=C(Nc1cc(Cl)nc(Cl)c1)NC1CCN(C/C2=C/CCCCCC2)CC1	3400	–
CC1(C)[C@H]2CC=C(CN3CCC(NC(=O)Nc4cccc(C(=O)O)c4)CC3)[C@@H]1C2	–	Intrinsic activity [2]: < 50%
CC1(C)[C@H]2CC=C(CN3CCC(NC(=O)Nc4ccc(-c5ccccc5Cl)s4)CC3)[C@@H]1C2	46	–
O=C(Nc1cc(C(F)(F)F)cc(C(F)(F)F)c1)NC1CCN(C/C2=C/CCCCCC2)CC1	36	–
CC(C)(C)c1ccc(NC(=O)NC2CCN(C/C3=C/CCCCCC3)CC2)cc1	1040	–
CC1(C)[C@H]2CC=C(CN3CCC(NC(=O)Nc4cccc(OC5CCOC5)c4)CC3)[C@@H]1C2 (stereo not given in full)	141	logD [4]: 3.87; solubility [6]: 927 µg/mL (≈ 2110 µM); clearance [7]: 222 mL/min/kg; microsomal CLint at 0.5 µM [8]: 287 µL/min/mg
CC1(C)[C@H]2CC=C(CN3CCC(NC(=O)Nc4ccc(-c5ccc(C(F)(F)F)cc5)s4)CC3)[C@@H]1C2	39	–
CC1(C)[C@H]2CC=C(CN3CCC(NC(=O)Nc4cc(F)cc(OC5CCOC5)c4)CC3)[C@@H]1C2 (stereo not given in full)	83	logD [4]: 3; solubility [6]: 874 µg/mL (≈ 1910 µM); microsomal CLint at 0.5 µM [8]: 97 µL/min/mg
COC(=O)c1cccc(NC(=O)NC2CCN(C/C3=C/CCCCCC3)CC2)c1	660	–
CC1(C)[C@H]2CC=C(CN3CCC(NC(=O)Nc4cncc(Br)c4)CC3)[C@@H]1C2	171	–
O=C(Nc1cc(F)cc(C(F)(F)F)c1)NC1CCN(C/C2=C/CCCCCC2)CC1	47	–
CC1(C)[C@H]2CC=C(CN3CCC(NC(=O)Nc4ccc(OC(F)(F)F)cc4)CC3)[C@@H]1C2	175	–
